Reference: ChEMBL document CHEMBL1121934, “2,3-dihydro and carbocyclic analogues of tryptamines: interaction with serotonin receptors” (J Med Chem, 1982)

Biological target: 5-hydroxytryptamine receptor 2B (Rattus norvegicus, UniProt P30994)
Assay: The binding affinity to 5-hydroxytryptamine 2B receptor of rat fundus
Settings: read-out: pA2 (converted)
Procedure, shortened: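 Isolated rat stomach fundus strip preparation. After a 1-h equilibration, 5-HT oxalate dose-response curves (9–11 increasing concentrations) were run without and with 4–5 increasing concentrations of test compound. Apparent affinity was expressed as pA2 by Arunlakshana–Schild analysis, with linear regression giving both pA2 and Schild plot slope.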

Chain of 5-hydroxytryptamine receptor 2B (P30994 whole entry): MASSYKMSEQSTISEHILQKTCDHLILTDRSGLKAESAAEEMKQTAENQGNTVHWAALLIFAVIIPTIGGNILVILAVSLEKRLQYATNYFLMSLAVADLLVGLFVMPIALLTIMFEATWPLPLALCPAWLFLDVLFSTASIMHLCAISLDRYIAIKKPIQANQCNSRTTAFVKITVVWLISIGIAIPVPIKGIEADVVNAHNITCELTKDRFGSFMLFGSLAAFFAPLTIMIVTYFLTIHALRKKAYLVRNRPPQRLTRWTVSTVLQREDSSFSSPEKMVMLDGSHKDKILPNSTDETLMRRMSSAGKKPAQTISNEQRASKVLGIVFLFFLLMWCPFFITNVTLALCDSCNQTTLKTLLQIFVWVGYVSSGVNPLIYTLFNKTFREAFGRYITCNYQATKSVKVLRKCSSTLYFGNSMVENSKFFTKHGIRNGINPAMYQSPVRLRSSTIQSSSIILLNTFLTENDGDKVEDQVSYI

Compound	Kb
COc1ccc2c(c1)C(CCN(C)C)CN2 (racemic)	182 nM
NCCC1CCc2ccccc21 (racemic)	2510 nM
NCCc1c[nH]c2ccccc12 [TRYPTAMINE]	537 nM
CN(C)CCC1CCc2ccccc21 (racemic)	4570 nM
CNCCC1CCc2ccccc21 (racemic)	4270 nM
CNCCc1c[nH]c2ccccc12	1070 nM
CN(C)CCCc1ccccc1	8130 nM
NC1CCc2ccccc2C1 (stereo not drawn)	2450 nM
CN(C)CCC1=CCc2ccccc21	2090 nM
CN(C)CCNc1ccccc1	955 nM
CN(C)CCC1CNc2ccccc21 (racemic)	2090 nM
CNCCC1CCc2ccccc21 (stereo in doubt; 4d)	2190 nM
CN(C)CCC(=O)c1ccccc1	4790 nM
